We go through 1 compound from ChEMBL document CHEMBL4152320, “Discovery and development of novel salicylate synthase (MbtI) furanic inhibitors as antitubercular agents” (Eur J Med Chem, 2018).

≈ marks a conversion by molar mass, not a printed value.

Assay [1] concerns Mycobacterium tuberculosis. As to the kind of experiment: Antimycobacterial activity against Mycobacterium bovis BCG in low iron containing medium. In kind it is functional. The settings on record: variant bovis BCG. A digest of the protocol:
(§1)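 M. bovis BCG MIC determined in liquid medium, comparing iron conditions: cells grown in 7H9/OADC (high iron) versus low-iron chelated Sauton's medium.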

Assay [2] has as its system Mycobacterium tuberculosis. As to the kind of experiment: Antimycobacterial activity against Mycobacterium bovis BCG in 7H9 medium. In kind it is functional. The settings on record: variant bovis BCG. A digest of the protocol:
as §1

Assay [3] deals with Mycobacterium tuberculosis. As to the kind of experiment: Ratio of MIC for Mycobacterium bovis BCG in 7H9 medium to MIC for Mycobacterium bovis BCG in low iron containing medium. The assay is classed as functional, variant bovis BCG.

Consider `O=C(O)c1ccc(-c2ccc([N+](=O)[O-])cc2)o1`, for which the MIC came to 80 µM (≈ 18.7 µg/mL) in assay [1] and 240 µM (≈ 56 µg/mL) in assay [2]. Besides, the Ratio in assay [3] was 3.
